In ChEMBL document CHEMBL1135640, “Synthesis and antitumor activity of new derivatives of xanthen-9-one-4-acetic acid” (J Med Chem, 2002):

How the values were obtained:
C13 [1] = assay: In vitro cytotoxicity against C13 tumor cell line; Not detected; type: functional, cell-based, Homo sapiens
How it was run: (§1)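 Cisplatin-resistant C13* human ovarian adenocarcinoma cells, kept in RPMI 1640 with 10% heat-inactivated FCS and 2 mM L-glutamine, seeded and treated 24 h later with graded concentrations for 24 h. Viability by MTT (4 h, 37 °C; DMSO solubilization; 570 nm, reference 630 nm). IC50 with 95% confidence limits by Litchfield–Wilcoxon; three experiments in triplicate.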

[2] = Compound was tested for toxicity induced in murine macrophage; settings: Mus musculus
How it was run: (§2)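 Resident mouse peritoneal cells recovered by PBS–heparin (10 U/mL) lavage, adhered 2 h at 37 °C in RPMI 1640 + 5% FCS. Macrophages plated at 1 × 10⁴/well with graded drug concentrations for 24 h (triplicate wells). C13* cells (2 × 10³/well) then added, cocultured 24 h, MTT read-out. Specific cytotoxicity = [OD(macrophages+C13*) − OD(macrophages)]/OD(C13*). IC50 with 95% limits by Litchfield–Wilcoxon.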

Mus musculus = species on record: Mus musculus; assay: Potency ratio as the ratio of IC50 of DMXXA against murine macrophages to that of the IC50 against murine macrophages; type: ADME
[3] = Compound was tested for toxicity induced in human monocyte; b indicates Not detected
How it was run: (§3)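 Adherent human peripheral blood mononuclear cells (Ficoll-isolated, 2 h adhesion at 37 °C, nonadherent cells washed off) exposed 24 h to 25, 50, 100 μM test agent, triplicate wells per dose. Medium then replaced with C13* ovarian carcinoma cells (2 × 10³/well), cocultured 24 h, lysis read by MTT. IC50 with 95% confidence limits by Litchfield–Wilcoxon; three experiments in triplicate.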

[4] = Compound was tested for toxicity induced in human monocyte; how it was run: as §3
Homo sapiens = species on record: Homo sapiens; assay: Potency ratio as the ratio of IC50 of DMXXA against human monocytes to that of the IC50 against human monocytes.; type: ADME
[5] = Potency ratio against macrophages.; type: ADME
C13 [6] = assay: In vitro cytotoxicity against C13 tumor cell line; type: functional, cell-based; settings: Homo sapiens; how it was run: as §1
[7] = Compound was tested for toxicity induced in murine macrophage; b indicates Not detected; settings: mouse; how it was run: as §2

Row | Potency ratio (Mus musculus) | Potency ratio (Homo sapiens) | Potency ratio [5] | Structure (SMILES) | IC50 (C13 [1]) | IC50 [2] [µM] | IC50 [3] | IC50 [4] [µM] | IC50 (C13 [6]) [µM] | Potency ratio [7]
1 | 2.9 | 1.2 | 0.7 | CC1(C)CCc2c(ccc3c(=O)c4cccc(CC(=O)O)c4oc23)O1 | Not detected | 71.5 | – | 108 | – | –
2 | 0.9 | 0.8 | 1.3 | CC1(C)Cc2c(ccc3c(=O)c4cccc(CC(=O)O)c4oc23)O1 | – | 220 | – | 172 | 604 | –
3 | 1 | 1.8 | 2.7 | COC(=O)Cc1cccc2c(=O)c3ccc4c(c3oc12)CC(C)(C)O4 | – | 201 | – | 73.7 | 549 | –
4 | 6.9 | 2.5 | 0.6 | COC(=O)Cc1cccc2c(=O)c3ccc4c(c3oc12)C=CC(C)(C)O4 | Not detected | 30.5 | – | 53.5 | – | –
5 | 2.6 | – | – | COC(=O)Cc1cccc2c(=O)c3ccc4oc(C)cc4c3oc12 | Not detected | 80.9 | Not detected | – | – | –
6 | 0.6 | – | – | C#CCOc1ccc2c(=O)c3cccc(CC(=O)OC)c3oc2c1C | – | 372 | Not detected | – | 410 | –

The remaining lines, values behind:

Row | Structure (SMILES) | Potency ratio (Mus musculus) | Potency ratio (Homo sapiens) | Potency ratio [5] | IC50 (C13 [1]) | IC50 [2] [µM] | IC50 [3] | IC50 [4] [µM] | IC50 (C13 [6]) [µM] | Potency ratio [7]
7 | Cc1cc2c(ccc3c(=O)c4cccc(CC(=O)O)c4oc32)o1 | 5 | – | – | Not detected | 42 | Not detected | – | – | –
8 | CC1(C)C=Cc2c(ccc3c(=O)c4cccc(CC(=O)O)c4oc23)O1 | 4.7 | 0.5 | 0.2 | – | 45.1 | – | 259 | 726 | –
9 | CC1Cc2c(ccc3c(=O)c4cccc(CC(=O)O)c4oc23)O1 (stereo not drawn) | 1.3 | 0.7 | 0.9 | – | 157 | – | 178 | 711 | –
10 | C=C(C)COc1ccc2c(=O)c3cccc(CC(=O)OC)c3oc2c1C | – | – | – | – | – | – | 84.6 | 488 | Not detected
11 | CC(C)=CCOc1ccc2c(=O)c3cccc(CC(=O)O)c3oc2c1 | 0.8 | 2.1 | 4.1 | – | 264 | – | 64.2 | 626 | –
12 | COC(=O)Cc1cccc2c(=O)c3ccc(OCC=C(C)C)c(C)c3oc12 | 1 | 1.8 | 3 | – | 224 | – | 73.6 | 702 | –
13 | COC(=O)Cc1cccc2c(=O)c3ccc4c(c3oc12)CC(C)O4 (stereo not drawn) | 2.5 | 2 | 1.2 | Not detected | 82.8 | – | 67.3 | – | –
14 | C=CCOc1ccc2c(=O)c3cccc(CC(=O)O)c3oc2c1 | 1 | – | – | – | 218 | Not detected | – | 510 | –
15 | C=CCOc1ccc2c(=O)c3cccc(CC(=O)OC)c3oc2c1 | 3.4 | 0.8 | 0.5 | – | 61.6 | – | 114 | 509 | –
16 | C=C(C)COc1ccc2c(=O)c3cccc(CC(=O)O)c3oc2c1C | 2.7 | 1.6 | 0.9 | – | 77.3 | – | 86.2 | 443 | –
17 | Cc1ccc2c(=O)c3cccc(CC(=O)O)c3oc2c1C [VADIMEZAN] | – | – | – | – | 211 | – | 135 | 615 | –
